High-throughput results from PubChem BioAssay.
Most compounds without a hit are left out; they make up all but 3.7% or so of the library.
KCNK9 block – KCNK9 potassium channel inhibitors, primary screen, HEK293 cells, thallium flux | FluxOR thallium flux fluorescence; hits give low values | B-score at 10 µM | actives 1.2% (n = 310,000) | AID 488922, 2010;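 active = ratio B-score over 3 SD below the library mean, with starting fluorescence within 5 SD of its mean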;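 note: negative B-score means less thallium flux so channel inhibition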
KCNQ1 block – inhibitors of human KCNQ1 channel, primary screen, cell-based, thallium flux, high-throughput | Potassium voltage-gated channel subfamily KQT member 1 (Homo sapiens), P51787 | CHO-K1 KCNQ1, FluxOR thallium flux fluorescence; hits give high values | B-score at 10 µM | actives 1.3% (n = 310,000);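 active = compounds whose thallium flux B-score, printed positive for inhibition, exceeds three library SD while starting fluorescence stays within three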;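 note: channel opened by potassium depolarization with thallium stimulus after 20 min compound exposure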
Target sequence (P51787 whole entry, looked up): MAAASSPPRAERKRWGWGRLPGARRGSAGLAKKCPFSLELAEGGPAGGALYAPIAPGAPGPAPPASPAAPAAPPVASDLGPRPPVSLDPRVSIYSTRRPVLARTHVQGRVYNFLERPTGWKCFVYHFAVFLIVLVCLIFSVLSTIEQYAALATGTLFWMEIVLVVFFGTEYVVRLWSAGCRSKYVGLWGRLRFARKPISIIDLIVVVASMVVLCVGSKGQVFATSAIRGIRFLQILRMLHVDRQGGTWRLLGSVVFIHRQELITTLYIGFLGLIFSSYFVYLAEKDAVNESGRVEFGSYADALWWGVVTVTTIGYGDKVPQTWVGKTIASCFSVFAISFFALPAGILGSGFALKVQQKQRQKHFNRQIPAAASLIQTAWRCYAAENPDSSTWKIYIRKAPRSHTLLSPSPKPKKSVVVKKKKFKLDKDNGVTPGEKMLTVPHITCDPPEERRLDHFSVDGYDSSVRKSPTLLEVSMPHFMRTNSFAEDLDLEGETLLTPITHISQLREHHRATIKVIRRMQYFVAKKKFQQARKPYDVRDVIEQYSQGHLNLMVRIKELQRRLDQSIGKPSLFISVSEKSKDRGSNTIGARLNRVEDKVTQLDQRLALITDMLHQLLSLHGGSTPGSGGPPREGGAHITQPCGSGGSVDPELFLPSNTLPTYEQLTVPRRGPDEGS
KCNK3 block – human KCNK3 channel inhibitors, primary screen, CHO cells, FluxOR thallium flux, B-score; Potassium channel subfamily K member 3 (Homo sapiens), O14649; FluxOR fluorescence; hits give low values; B-score at 10 µM; actives 0.84% (n = 340,000); AID 602410, 2012;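 active = B-score under library mean minus 4 SD, starting fluorescence ratio at most library mean plus 5 SD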;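 note: more negative B-score means stronger inhibition of thallium flux through KCNK3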
hERG rescue – hERG rescue from dofetilide block, primary screen, cell-based, CHO-hERG, FluxOR thallium flux, dofetilide IC70; Voltage-gated inwardly rectifying potassium channel KCNH2 (Homo sapiens), Q12809; dofetilide IC70 present; activation (rescue from dofetilide block), less the hit threshold, % at 10 µM; actives 0.51% (n = 310,000);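 active = activation above the mean of controls blocked by dofetilide plus 5 SD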;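 note: thallium influx through hERG after potassium depolarization seen as dye fluorescence rise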
KCNQ1 act – potentiators or activators of KCNQ1 channel, primary screen, cell-based, thallium flux, high-throughput | Potassium voltage-gated channel subfamily KQT member 1 (Homo sapiens), P51787 | CHO-K1 KCNQ1, thallium flux FluxOR fluorescence; hits give high values | B-score at 10 µM | actives 0.35% (n = 310,000) | AID 2648, 2010;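 active = fluorescence ratio B-score, a plate-corrected score, at least three library SD, with initial intensity B-score within 5 SD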
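Assay system: CHO-K1 cells stably expressing KCNQ1. Medium: assay buffer for compound exposure, DMSO matched across wells. Timing: 37 °C overnight plating, 90-min dark dye load, 20-min compound pretreatment. Signal: kinetic FluxOR fluorescence, 10 s baseline plus 110 s post-stimulus.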
Kir21 block – inhibitors of mouse Kir2.1 inward-rectifier potassium channel | B-score at 10 µM | AID 1672, 2009 | HEK293-Kir2.1, FluxOR thallium flux fluorescence; hits give low values | actives 0.85% (n = 310,000);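 active = fluorescence ratio B-score at or below minus 3 SD of library scores, with starting-brightness B-score within 2 SD, cut at about -4.2 in these data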;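 note: channel flux triggered by added potassium and thallium sulfate stimulus; B-score of peak minus minimum fluorescence over baseline after thallium stimulus; more negative B-score means stronger Kir2.1 block with less thallium influx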
KCNK9 block conf – KCNK9 potassium channel inhibitors, confirmation, HEK293 cells, thallium flux, duplicate | shares compounds with KCNK9 block | FluxOR thallium flux fluorescence | inhibition, % at 10 µM | actives 43% (n = 4,900) | AID 492992, 2010;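 active = thallium signal inhibited by more than 5 SD of the compound-free buffer control wells, on both duplicate plates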;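 note: 0% = assay buffer control wells without compound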
Kir2-1 spec – mouse Kir2.1 channel inhibition, confirmation, selectivity assay for KCNK9 modulator project, cell-based, HEK293, thallium flux; actives 4% (n = 4,900); inhibition, % at 10 µM; Kir2.1 cells, FluxOR thallium flux fluorescence; shares compounds with KCNK9 block;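 active = thallium signal drop more than 5 SD beyond the mean of the no-compound control wells, seen in both duplicate plates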;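 note: signal is fluorescence rise after thallium addition divided by baseline fluorescence; plate controls were assay buffer only for no effect and full block by chlorpromazine control for full effect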
HEK293 Tl ctr – thallium flux in non-induced HEK293 cells, confirmation, counter-screen for KCNK9 inhibitor project, cell-based, second counter screen, non-induced KCNK9-HEK293 | shares compounds with KCNK9 block | FluxOR thallium flux | inhibition, % at 10 µM | actives 40% (n = 4,900);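 active = thallium signal drop beyond 5 SD of the untreated control mean, on both duplicate plates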;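 note: plate controls were buffer only IC0 wells for no effect and SID17386958 at its maximal inhibitory level for full effect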
* = called active by the depositor; i = inactive; nt = no result shown.

SMILES | KCNK9 block | KCNQ1 block | KCNK3 block | hERG rescue | KCNQ1 act | Kir21 block | KCNK9 block conf | Kir2-1 spec | HEK293 Tl ctr
Cc1ccc(-c2cn(-c3ccc(SC(F)F)cc3)c3[n+]2CCC3)cc1 | i | i | i | -15.6 | i | -0.49 | nt | nt | nt
C/C(=C/C=N/Nc1nc(N2CCCCC2)nc(N2CCCCC2)n1)c1ccccc1 | -8.65* | i | i | -13.2 | i | 1.11 | 44.5%* | i | i
O=C(NC1CCCCCC1)c1cc(S(=O)(=O)N2CCC3(CC2)OCCO3)ccc1F | i | i | i | -9.0 | i | -0.08 | i | i | i
Cc1cc(SCC(=O)N2CCC(c3noc4ccc(F)cc34)CC2)nc2ccccc12 | i | i | i | -12.1 | i | 1.04 | i | i | i
Cc1ccccc1OCCC(=O)OCC(=O)NC1CC1 | i | i | i | -5.5 | i | 0.61 | nt | nt | nt
CCOc1ccc(C(=O)NCC(=O)Nc2ncccc2C)cc1OCC | i | i | i | -5.5 | i | 0.01 | 51.0%* | i | i
CCOc1ccc(OCCOC(=O)C2CCN(S(=O)(=O)c3ccc(C)c(C)c3)CC2)cc1 | i | i | i | -12.7 | i | 0.59 | i | i | i
COc1cccc(CN(C)C(c2ccccc2)c2ccccc2)c1OC | -8.22* | i | i | -11.1 | i | 0.41 | i | i | i
Cc1ccn2c(/C=N/OCc3cccc(F)c3)c(-c3ccc(Cl)cc3)nc2c1 | -8.4* | i | i | -15.7 | i | -0.67 | i | i | 33.0%*
CCN1CCN(c2ccc(NC(=O)c3ccco3)cc2)CC1 | i | i | i | -6.1 | i | 0.85 | nt | nt | nt
Cc1cc(C)cc(NC(=O)CSc2nc3ccccc3nc2N2CCCC2)c1 | i | i | i | -9.6 | i | 0.85 | nt | nt | nt
C=CCn1c(SCC(=O)NC(C)(C)C)nnc1-c1ccccc1O | i | i | i | -8.6 | i | 0.26 | nt | nt | nt
Cc1noc(C)c1COC(=O)CNC(=O)c1cccc(F)c1 | i | i | i | -13.9 | i | 0.04 | nt | nt | nt
COc1cccc(CC2(CO)CCCN(Cc3sc(N4CCCC4)nc3Cl)C2)c1 (stereo not drawn) | i | i | i | -13.0 | i | -1.32 | i | i | i
OC(COCc1ccc(Cl)cc1)CN1CCCCC1 (stereo not drawn) | i | i | i | -1.3 | i | 1.21 | nt | nt | nt
CNc1ccc(C(=O)c2ccccc2C(=O)O)cc1[N+](=O)[O-] | i | i | i | -8.9 | i | 0.19 | nt | nt | nt
CC(C)(C)c1csc(NNC(=O)c2ccc(Br)cc2)n1 | i | i | i | -9.9 | i | -0.06 | nt | nt | nt
Cc1ccc(N2C(=O)C(Cl)=C(N3CCOCC3)C2=O)c(C)c1 | i | i | i | -3.8 | i | 1.73 | nt | nt | nt
Cc1cccc(/C=N/n2c(COc3ccccc3)n[nH]c2=S)c1 | -8.98* | i | i | 1.0 | 14* | -0.84 | i | i | i
Cc1ccc(C)c(N2CCN(CC3CCCCC3)CC2)c1 | i | i | i | -9.8 | i | 0.28 | i | i | i
CC(C)(C)C(=O)/C(C#N)=C/c1cccs1 | i | i | i | -3.2 | i | -0.05 | nt | nt | nt
COC(=O)CN1C(c2ccc(Cl)cc2)=Nc2ccc(Cl)cc2C1c1ccccc1 (stereo not drawn) | -10.5* | i | i | -11.8 | i | -0.83 | 32.0%* | i | 42.0%*
c1ccc(-c2ccccc2OCCOCCN2CCCCC2)cc1 | i | i | i | -3.9 | i | -2.05 | nt | nt | nt
CC(C)NC(=O)CN1CCC(O)(c2ccccc2)CC1 | i | i | i | -5.4 | i | 0.6 | nt | nt | nt
CC1CCC(C(C)C)C(OC(=O)C[n+]2cc(-c3ccc(Cl)cc3)n3c2CCC3)C1 (stereo not drawn) | -12.7* | i | i | -22.1 | i | -1.85 | 47.5%* | 43.5%* | i
SMILES | KCNK9 block | KCNQ1 block | KCNK3 block | hERG rescue | KCNQ1 act | Kir21 block | KCNK9 block conf | Kir2-1 spec | HEK293 Tl ctr
CC[C@H](C)[C@H](NC(=O)OCc1ccccc1)C(=O)OCC(=O)N1CCN(c2ccc(OC)cc2)CC1 | nt | nt | i | nt | nt | nt | nt | nt | nt
CC(C)(CSc1ccccn1)NS(=O)(=O)c1ccccc1 | i | i | i | -5.7 | i | -1.15 | nt | nt | nt
Cc1ccccc1N1CCN(C2CCCN(C(=O)c3cn4cccc(C)c4n3)C2)CC1 (stereo not drawn) | i | i | i | -25.6 | i | -0.58 | nt | nt | nt
CCOC(=O)c1ccccc1N/C=C/C(=O)c1ccccc1 | -15.8* | i | i | -5.3 | i | 0.31 | 69.0%* | i | 35.5%*
CCN(c1ccc(OC)cc1)S(=O)(=O)c1cc(-c2cc(C)no2)ccc1OC | i | i | i | -6.6 | i | 0.52 | nt | nt | nt
O=C1CCC[C@@H]2[C@@H](Cc3ccccc3)[C@H](N3CCN(c4ccccc4)CC3)C[C@@H]3CCN1[C@@H]32 | nt | nt | i | nt | nt | nt | nt | nt | nt
CC1CCCC(C)N1C(=O)COC(=O)Cc1ccc(Cl)cc1 (stereo not drawn) | i | i | i | -1.8 | i | 1.53 | nt | nt | nt
OC(COC(c1ccc(F)cc1)c1ccc(F)cc1)CN1CCCC1 (stereo not drawn) | i | i | i | -5.6 | i | -1.41 | nt | nt | nt
C=CCn1c(SCCC)nc2sc3c(c2c1=O)CCc1ccccc1-3 | i | i | i | -8.5 | i | 0.57 | i | i | i
